Experimental data collected from several papers.
Protocols differ between the studies behind these lines.
Target: Muscarinic acetylcholine receptor M2 (CHRM2, Homo sapiens, UniProt P08172)
Tested at: 10 µM
Sequence (P08172 1-466, as in one of the studies): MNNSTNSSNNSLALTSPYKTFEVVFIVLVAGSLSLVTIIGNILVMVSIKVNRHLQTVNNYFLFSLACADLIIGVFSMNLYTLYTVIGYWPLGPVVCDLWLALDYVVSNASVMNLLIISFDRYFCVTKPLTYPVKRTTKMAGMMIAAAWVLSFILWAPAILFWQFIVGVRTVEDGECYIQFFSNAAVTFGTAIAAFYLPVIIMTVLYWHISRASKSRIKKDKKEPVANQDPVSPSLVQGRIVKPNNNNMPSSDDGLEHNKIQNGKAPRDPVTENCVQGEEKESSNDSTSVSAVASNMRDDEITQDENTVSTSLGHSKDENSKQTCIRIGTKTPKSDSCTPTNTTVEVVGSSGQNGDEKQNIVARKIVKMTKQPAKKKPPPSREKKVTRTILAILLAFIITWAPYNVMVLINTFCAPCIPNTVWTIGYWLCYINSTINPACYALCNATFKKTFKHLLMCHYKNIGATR

| SMILES | assay | inhibition [%] |
| --- | --- | --- |
| O=C(c1ccc(Cl)cc1)N(Cc1ccccc1)C1CCCCC1 | cell-free assay | 38.2 |
| CCCNc1nc2ccccc2n1Cc1ccc(Cl)cc1 | ligand displacement | 13.7 |
| CCN(CC)c1ccc(C2Nc3ccc(C(=O)c4ccccc4)cc3NC3=C2C(=O)CC(C)(C)C3)cc1 (centres unmarked) | ligand displacement, radioligand | -1 |
| N#Cc1cc(Cn2c(N3CCCC3)nc3ccccc32)ccc1F | ligand displacement | 7.75 |
| O=C1N=C(N2CCCCN2)S/C1=C\c1ccc(F)cc1O | ligand displacement, radioligand | < 10 |
| O=C(Nc1ccc(S(=O)(=O)N2CCC(Cl)CC2)cc1)c1ccc([N+](=O)[O-])o1 | ligand displacement, radioligand | 10 |
| O=C(NNS(=O)(=O)c1ccccc1F)c1cc(F)cc(-c2ccccn2)c1 | cell-free assay | 15.9 |
| Ic1cccc2cnccc12 | ligand displacement, radioligand | 0 |
| COc1cc(NC(C)=O)c(Cl)cc1C(=O)Nc1nccs1 | cell-free assay | -25.3 |
| CC1CCN(c2ccnc(NCc3cn(C)cn3)n2)CC1 | ligand displacement | 7.21 |
| CCN(Cc1ccccc1C(F)(F)F)C(=O)C1CCN(S(=O)(=O)c2ccc3[nH]ncc3c2)CC1 | ligand displacement, radioligand | 1 |
